Source: the EternaBench riboswitch data

Test system: MS2 coat protein
Assay: apparent Kd, MS2 coat protein; higher = weaker binding; RNA-MaP array; FMN 200 µM where present
How it was run: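 Binding was read on Illumina sequencing-chip clusters where stalled E. coli RNA polymerase had transcribed each design. A titration of SNAP-549-labelled MS2 coat protein began at 0.7 or 1.5 nM and doubled to 3 µM, once without ligand and once with constant ligand, in 100 mM Tris-HCl pH 7.5, 80 mM KCl, 4 mM MgCl2, BSA, DTT, yeast tRNA and Tween-20. The apparent Kd is the median of filtered per-cluster binding-curve fits, based on green signal normalised to red-channel RNA signal and control-cluster median Fmax.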

[1] = designed as: OFF switch for flavin mononucleotide, no ligand
[2] = ligand present: flavin mononucleotide, designed as: OFF switch for flavin mononucleotide
[3] = designed as: ON switch for flavin mononucleotide, no ligand
[4] = ligand present: flavin mononucleotide, designed as: ON switch for flavin mononucleotide

Sequence	apparent Kd [1] [nM]	apparent Kd [2] [nM]	apparent Kd [3] [nM]	apparent Kd [4] [nM]
AUAAUUAUAUAUUUCCCAAGAAUCAGAAGGCGUUACAUGAGGAUCACCCAUGUUUUGUAUAGUAACGAGGAUAUGAUAUGGAAA	16.3	14.5	–	–
CGGGAGUCAGGAUAUACGAACAUGUCGCCAGAUGUCAAGGUACAUGAGGAUCACCCAUGUAGAAGGGAGGAGAA	91	54.3	–	–
ACAAAGUGAGGAUAUGCUAUUAUACAUUAUUGUUAUUAUUUGCAGAAGGCACAUGAGGAUCACCCAUGUAAGAA	29.8	22.6	–	–
GUAAAGUGAGGAUAUGGUAAAGUAAUUAUUUAGUAAGUAAUCCAGAAGGCACAUGAGGAUCACCCAUGUAAAUG	31.3	36.8	–	–
UCGCUGCGAGGAUAUACAUGAGGAUCACCCAUGUACGGGUCCGGGUCUUCGUCUAUUGGUAGAAGGCGCAGUGA	54.2	277	–	–
CUGUGACGGUGCGCAAGUGUACGUAGAAGGGUCACAUGAGGAUCACCCAUGUGGGCCUGCGAGUGACAGGAUAUACGUGCGUGC	6.39	12.4	–	–
GGAUAGGACAGAGGAUAUACGUGCUAGAGAUACUAGCUACAAAUCCUUACAUGAGGAUCACCCAUGUAGAAGGCUGUCCUAUCG	19.3	38.3	–	–
UUCGGCGCAGGAUAUGCGGUUCUGUGUUGAAUCGGCGCGGGACAUGAGGAUCACCCAUGUAGAAGGGUGUUGGG	361	287	–	–
AUUGUUAAGUUAGGAUAUAGUAAAAUGAUUUAGUUAGAAGGAGCUCACAUGAGGAUCACCCAUGUAAGAGGAUCACCCAUGUAU	24.9	18.3	–	–
GUAGCUAUCGGAGGAUAUCCAUACCGGAAACGGACAUGAGGAUCACCCAUGUGGCGAAAGCCUUGGGAGAAGGCCGAUAGCUAC	–	–	5.06	3.36
CGCUACAGCCAGAAGGACAUGAGGAUCACCCAUGUAGGAUAUGGGAGACGAGGUCCAGUGUAGAGAAACUACGCUACUGUAGCG	–	–	292	151
ACCAAGCGAGGAUAUACUUAGAUUUUUUCGUUUAGUCUCGAACAUGAGGAUCACCCAUGUAGAAGGUGCUUCAC	47.8	46.5	–	–
UUUUUGUCAGGAUAUCAAAAGUACUACUUCGGUAGUACUUUUGAGAAGGGACAUGAGGAUCACCCAUGUAGUUU	61.4	285	–	–
GCACUGGAUGUAGGAUAUCAGGACGAUAAGUCCUGAGAAGGACAUGAGGAUCACCCAUGUAAAACCUCCCAGUGCUAUAAUAUA	17.1	19.7	–	–
AAGUCUGUACGAGGAUAUCAGUUGUAUCUAAAUUCAACAUGAGGAUCACCCAUGUUGCAAUAGGGUGAGAAGGCGUGUGGGCAA	–	–	70.1	21.6
UCCUGGCGAGGAUAUACAAAGUUUUUUACGUUUUGUUACGAACAUGAGGAUCACCCAUGUAGAAGGUGCUGCUG	62.2	58.1	–	–
UGUGUGAGACAGGAUAUGCCGGUUGUAUUGCUGGUAGAAGGGUCUACAUGAGGAUCACCCAUGUGGCCGGUUGG	18.6	23.2	–	–
UCAUACAUUCGAGGAUAUCGGUGAUAACUCAAACGAGAAGGCGAUUUAAAACAUAAUGCUGUAGACAUGAGGAUCACCCAUGUA	–	–	476	182
AGUUAAUAUCGAGGAUAUGUCUAGACACAUGAGGAUCACCCAUGUAUGUGUAUAGAAGGCGAUAUUAACAGCAUGUUACAUGCU	–	–	42.9	16.4
AAAAAAUAAGGAUAUACAUUUCGGGAAAUUUUUACAAAAAAACAUGAGGAUCACCCAUGUAGAAGGUAUAAAAA	23.2	20.1	–	–
UAAUAUCUGUAGGAUAUCGGUGGAGCACACGUAUGAGAAGGGCAGACAUGAGGAUCACCCAUGUAUAGGGUCCG	26.8	41	–	–
UGGUUAUAUGAAGGAUAUACUUAACAUGAGGAUCACCCAUGUGGUGUUGUGAGUGAGUGAGUUUAGUAGAAGGUCAAUUCUUUU	176	197	–	–
AAACCACAUGAGGAUCACCCAUGUGAGGAUAUGAUACUAUGUACUUCGGUACAUAGUAUCAGAAGGCAUGUGGA	180	130	–	–
GUCGGAAACGACAAAAGUAGCAUACGAGAAGGUUGAUCCAAGACAUGAGGAUCACCCAUGUAGUUAGAGGAUAUUGGAUGCUAC	–	–	163	116

Sequence	apparent Kd [1] [nM]	apparent Kd [2] [nM]	apparent Kd [3] [nM]	apparent Kd [4] [nM]
ACGUUUUAUGCAGGAUAUUGACUUAUAUUUAAACAAGAAGGGCAAUACAUGAGGAUCACCCAUGUUAUCAUGGUAUUUAAGUUC	82.2	53.9	–	–
CCGGAAACGGGUAGCCUGACAUGAGGAUCACCCAUGUGAACCAAGGAUAUGGAUCCUAAUUGGAUCCAGAAGGUGGAAGGCUAC	–	–	243	45.3
CUCAUGUGAGGAUAUCAGUAGUGAUACGAUAGUAUUACUGCUGAGAAGGUACAUGAGGAUCACCCAUGUUCCUC	26.9	37.8	–	–
AAUUUAAUACAUGAGGAUCACCCAUGUAAUACUAGUAAGAUCUAGGAUAUCAGCUCGAUUAGAGCUGAGAAGGAGAUCACAUGU	–	–	92.9	27.9
AUCAGCUCGUCAGGAUAUACGUCACUGCGUCAGCAGUAUGGUAAGAUCACAUGAGGAUCACCCAUGUAGAAGGGACGAGCUGAU	62.2	663	–	–
UACUAUAAGGAGGAUAUCGUAUCGGAGACGAUACGAGAAGGCUUAACAUGAGGAUCACCCAUGUUCUUCAAUAU	15.3	18.3	–	–
GUCGUGCGGCUUUGCUGUACGAGUACAUGAGGAUCACCCAUGUAGGAUAUGGUUCGUUUUGCGUGCCAGAAGGGCGUGCGUUGU	25.5	24.8	–	–
CAAUUUAUGUCAGGAUAUACAAUACAAUGAUUAGUAGAAGGGAUUAAUACAUGAGGAUCACCCAUGUCAUGUGUCAUAAUAACC	26.1	20.1	–	–
GGGUAGUGAGGAUAUCGUUGUUAGGAGGAGUAGGUAGGAGGCGAGAAGGCACAUGAGGAUCACCCAUGUAUGAG	29.2	30.4	–	–
UUUUUGUGAGGAUAUCAGUAGUAAAUAAAUAAAAUUACUACUGAGAAGGCACAUGAGGAUCACCCAUGUUCCUU	13.7	33.4	–	–
GCACUGGAUGUAGGAUAUCAGGACGAUAAGUCCUGAGAAGGACAUGAGGAUCACCCAUGUAAACUCUAACCAGUGCAUAAUAUA	14	20.4	–	–
UGUAUGUAGGCAGGAUAUACAUGAAUAUAUAUGAUGUAGUAUGAUGUAACAUGAGGAUCACCCAUGUAGAAGGGCCAGUGUAUG	77.8	129	–	–
UGGUACAUCAUAGGAUAUCGUGUGUAAACAUGAGGAUCACCCAUGUCAUCCGAGAGUAUGUCGACCGAGAAGGGUGAUGUACCU	–	–	45.4	72.7
GGGUACAUCGGAGGAUAUCAUGUAAAUACAUGAGGAUCACCCAUGUCGAUGUAGACAUCGGAGAUUGAGAAGGCCGAUGUACCG	–	–	1400	52
AGCUGUGGCCGAGGAUAUACAUCCUUUAUAAAACCGAAAUAUAAUCGGACAUGAGGAUCACCCAUGUAGAAGGCGGUCUCAGCA	51.4	702	–	–
UUGGACGUCGUAGGAUAUGUAGGAUAUUCCUACAUGAGGAUCACCCAUGUUGACAUGGAAGAAGGACAGAAGCACGAUGUCCAU	–	–	199	5.35
AAUAGUACAGGAUAUACAUGAGGAUCACCCAUGUGAAAAUUAAGUGGCGUACCACAAAGUAGAAGGGUACUGGA	22.8	71.4	–	–
GCCAUCGCAUGAGGAUAUGGCACCGUUUCGGUGCCAGAAGGCAUGUCUCUUGACAUGAGGAUCACCCAUGUAGUUAAGAUGGCA	–	–	779	52
GCCAGUUAUGUAGGAUAUGCGCAGCGAGCCUGAGCAGAAGGACAUGAGGAUCACCCAUGUGUUGCGGUUUGAGUACUAAUCGCU	24.3	134	–	–
AACUAUGUAUUUAUAGUGUCUGACAGAAGGCAAUAGGUUGUGACCGACAUGAGGAUCACCCAUGUUGAGGAUAUGUCUAGCUAC	40.4	264	–	–
AGUUAAUAUCGAGGAUAUCCUCAUCUACAUGAGGAUCACCCAUGUAAGCAUGGAGAAGGCGAUAUUAACAGCAUGUUACAUGCA	–	–	112	10.5
UGAUAGGACACAGGAUAUACGUCCUAGAGAUACUAGGAAAGUUUCCUCACAUGAGGAUCACCCAUGUAGAAGGGUGUCCUAUCU	9.93	222	–	–
CAGCUACCCAGUAUGGGUUUUUGUACAGAAGGCCAGGUACAUGAGGAUCACCCAUGUAAAGAUAUGGAGGAUAUGUUAGUGUAU	–	–	29.1	8.08
UCCAUCGUAUGAGGAUAUGGAACUGAAACAGUUCCAGAAGGCAUGUCAAUAGACAUGAGGAUCACCCAUGUAUUAUCGAUGGAA	–	–	429	42.9
